Data published in ChEMBL document CHEMBL1123921, “Quinolonecarboxylic acids. 2. Synthesis and antibacterial evaluation of 7-oxo-2,3-dihydro-7H-pyrido[1,2,3-de][1,4]benzothiazine-6-carboxylic acids” (J Med Chem, 1987).

Experiments:
[1] = in vivo; details: ip, 25 mg/kg
[2] = Urinary clearance was determined in rat at 25 mg/kg intraperitoneal dosage; format: ADME, organism-based; design: dose 25 mg/kg, route intraperitoneal; details: urine, ip, read-out: CL_renal (converted)
How it was run: (§1)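 Fasted male Wistar rats (180–230 g) given the drug ip in carboxymethyl cellulose. Plasma and urine extracted with CHCl₃ from citrate buffer pH 6.2 with internal standard. Analysis by reverse-phase C-18 HPLC, 0.1% AcOH/MeOH gradient, 245 nm UV. Urinary clearance and total clearance derived as pharmacokinetic parameters.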

[3] = Urinary excretion for the compound was evaluated as percent dose excreted at 100 mg/kg oral dosage in human; format: ADME, organism-based; design: dose 100 mg/kg, route oral; details: urine
How it was run: (§2)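 Four healthy volunteers of both sexes took oral capsules (100 mg units) at three dose levels. Venous blood drawn into heparinized tubes and plasma obtained by low-speed centrifugation. Urine collected. Unchanged drug in plasma and urine determined by C-18 HPLC after CHCl₃ extraction, with UV detection at 245 nm.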

[4] = tested on: Klebsiella pneumoniae; test: In vitro antibacterial activity against clinical isolates of Klebsiella pneumoniae-4 (gram negative) by agar dilution assay.; format: functional
How it was run: (§3)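 Agar dilution on Isosensitest agar; compound incorporated by twofold serial dilution. Overnight broth cultures delivered by multipoint inoculator at 10⁵ CFU per point. Plates read after 18 h at 37 °C. MIC taken as the lowest concentration giving complete growth inhibition.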

[5] = Half life period was determined for the compound at 400 mg/kg concentration, oral route in human; format: ADME, organism-based; design: dose 400 mg/kg, route oral; details: in vivo
How it was run: as §2

[6] = Ratio of AUC from os administration to AUC from ip administration at a dose of 25 mg/kg; format: ADME, organism-based; design: dose 25 mg/kg, route intraperitoneal; details: in vivo
How it was run: (§4)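 Fasted male Wistar rats (180–230 g), drug suspended in carboxymethyl cellulose, given orally or ip. Plasma (heparinized) and urine from metabolic cages were sampled at various times. The unchanged drug was measured by HPLC after CHCl3 extraction at pH 6.2 with an internal standard, on a C-18 column with an AcOH/MeOH gradient and UV detection at 245 nm. Interassay and intraassay variability was about 10%.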

[7] = Half life period was determined for the compound at 20 mg/kg concentration, oral route in dog(beagle); format: ADME, organism-based, Canis lupus familiaris; design: dose 20 mg/kg, route oral; details: in vivo
How it was run: (§5)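 Four male beagle dogs or two Macaca fascicularis monkeys dosed orally, suspended in carboxymethyl cellulose. Venous blood collected into heparinized tubes and plasma separated by low-speed centrifugation. Urine gathered in metabolic cages. Unchanged drug measured by C-18 HPLC (extraction, UV 245 nm).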

[8] = Ratio of tissue (liver) levels to plasma levels after 15 hr of treatment; format: ADME
How it was run: (§6)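 Male Wistar rats received 50 mg/kg po and were killed at 1 and 15 h. Tissue homogenates and plasma extracted with CHCl₃ after adding internal standard and pH 6.2 citrate buffer. Drug quantified by C-18 HPLC with UV at 245 nm. Tissue level divided by plasma level.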

[9] = Ratio of tissue (kidney) levels to plasma levels after 1 hr of treatment; format: ADME
How it was run: as §6

[10] = Time taken for peak plasma concentration at a dose of 50 mg/kg, os route in rat suspended in carboxymethyl cellulose (CMC); format: ADME, organism-based; design: dose 50 mg/kg; details: po
How it was run: (§7)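 Fasted male Wistar rats (180–230 g) dosed orally, suspended in carboxymethyl cellulose. Plasma and urine assayed by HPLC: sample plus internal standard and citrate buffer (0.1 M, pH 6.2), extracted into CHCl₃, dried, redissolved in MeOH. Separation on C-18 with 0.1% AcOH/MeOH gradient, UV detection at 245 nm.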

[11] = Ratio of tissue (liver) levels to plasma levels after 1 hr of treatment; format: ADME
How it was run: as §6

[12] = Time taken for peak plasma concentration at a dose of 20 mg/kg, oral route in dog(beagle) suspended in carboxymethyl cellulose (CMC); format: ADME, organism-based, Canis lupus familiaris; design: dose 20 mg/kg, route oral
How it was run: as §5

[13] = tested on: Enterobacter cloacae; test: In vitro antibacterial activity against clinical isolates of Enterobacter cloacae 041 (gram negative) by agar dilution assay.; format: functional
How it was run: as §3

[14] = Time taken for peak plasma concentration at a dose of 100 mg/kg, os route in rat suspended in carboxymethyl cellulose (CMC); format: ADME, organism-based; design: dose 100 mg/kg; details: po
How it was run: as §7

[15] = Time taken for peak plasma concentration at a dose of 200 mg/kg, oral route in human; format: ADME, organism-based; design: dose 200 mg/kg, route oral
How it was run: as §2

[16] = Half life period was determined for the compound at 50 mg/kg concentration, os route; details: in vivo, po
[17] = in vivo; details: po, 25 mg/kg
[18] = Ratio of tissue (heart) levels to plasma levels after 1 hr of treatment; format: ADME
How it was run: as §6

[19] = tested on: Rattus norvegicus; test: Volume of distribution at a dose of 25 mg/kg, intraperitoneal route in rat suspended in carboxymethyl cellulose (CMC); format: ADME, organism-based; design: dose 25 mg/kg, route intraperitoneal; details: in vivo, ip
How it was run: as §1

[20] = tested on: Rattus norvegicus; test: Volume of distribution at a dose of 10 mg/kg, intraperitoneal route in rat suspended in carboxymethyl cellulose (CMC); format: ADME, organism-based; design: dose 10 mg/kg, route intraperitoneal; details: in vivo, ip
How it was run: as §1

[21] = in vivo; details: kidney, po, 50 mg/kg
[22] = Ratio of urinary excretion after os administration to ip administration; format: ADME, organism-based, Urine; details: in vivo
How it was run: as §4

[23] = in vivo; details: liver, po, 50 mg/kg
[24] = Plasma levels determined 1 hr after peroral dose of 50 mg/kg; details: po
[25] = tested on: Homo sapiens; test: Urinary clearance was determined at 100 mg/kg oral dosage in human; format: ADME, organism-based, Urine; design: dose 100 mg/kg, route oral; details: in vivo
How it was run: as §2

[26] = Peak plasma concentration at a dose of 20 mg/kg, oral route in dog(beagle) suspended in carboxymethyl cellulose (CMC); format: ADME, organism-based, Canis lupus familiaris; design: dose 20 mg/kg, route oral; details: read-out: Activity
How it was run: as §5

[27] = Urinary excretion for the compound was evaluated as percent dose excreted at 20 mg/kg oral dosage in dog (beagle);Range is between (8-10).; format: ADME, organism-based, Canis lupus familiaris; design: dose 20 mg/kg, route oral; details: urine
How it was run: as §5

[28] = Tissue levels determined 1 hr after peroral dose of 50 mg/kg in kidney; details: po

SMILES: CN1CCN(c2c(F)cc3c(=O)c(C(=O)O)cn4c3c2SCC4)CC1 [RUFLOXACIN]
- half-life [1]: 9.9 h
- CL renal [2]: 0.79 mL/min/kg
- dose excreted [3]: 45%
- MIC [4]: < 0.39 µg/mL
- half-life [5]: 32 h
- Ratio [6]: 0.85
- half-life [7]: 12 h
- Kp at 15 h [8]: 3.7
- Kp at 1 h [9]: 6
- Tmax [10]: 1 h
- Kp at 1 h [11]: 8
- Tmax [12]: 4 h
- MIC [13]: < 0.39 µg/mL
- Tmax [14]: 1 h
- Tmax [15]: 4 h
- half-life [16]: 8.7 h
- half-life [17]: 8.7 h
- Kp at 1 h [18]: 3
- Vd [19]: 3 L/kg
- Vd [20]: 3 L/kg
- concentration at 15 h [21]: 8000 ng/mL
- Ratio [22]: 0.91
- concentration at 15 h [23]: 11000 ng/mL
- concentration at 1 h [24]: 10000 ng/mL
- CL_renal [25]: 0.0933 mL/min/kg
- Cmax [26]: 5700 ng/mL
- dose excreted [27]: 8%
- concentration at 1 h [28]: 61000 ng/mL
